Source: ChEMBL document CHEMBL1146563, “CT2108A and B: New fatty acid synthase inhibitors as antifungal agents” (J Nat Prod, 2003)
≈ marks a conversion by molar mass, not a printed value. Calls of active or inactive are those of the source. The calls are words filed in the database; no cut-off is given here.

Experiments:
[1] = Inhibition of Candida albicans SC5314 FAS by spectrophotometry
Candida albicans [2] = assay: Antifungal activity against Candida albicans assessed as hazy zone of inhibition by disk diffusion assay; format: functional
Method in brief: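 Disk diffusion on C. albicans; the zone of growth inhibition around the disk is read and reported as diameter in mm.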

Candida albicans [3] = assay: Antifungal activity against Candida albicans by microdilution spectrophotometric method in presence of mysteric acid; format: functional
Method in brief: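 Growth inhibition of C. albicans in a medium supplemented with 1.0% Tween 40 and 0.03% mysteric acid (long-chain fatty acids).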

Candida albicans [4] = assay: Antifungal activity against Candida albicans by microdilution spectrophotometric method; format: functional
Fatty acid synthase = Fatty acid synthase (Homo sapiens, UniProt P49327); assay: Inhibition of FAS in human ZR-75-1 cells by spectrophotometry; format: cell-based
Candida tropicalis [5] = assay: Antifungal activity against Candida tropicalis after 48 hrs; format: functional
Method in brief: (§1)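 Minimum inhibitory concentration against clinical isolates, read at 24 h and at 48 h. Isolates tested: C. albicans 4, C. tropicalis 1, C. lusitaniae 3, C. guilliermondii 1, C. krusei 3, C. glabrata 3, C. parapsilosis 4, C. dubliniensis 2, S. cerevisiae 4, Cryptococcus neoformans 2, Cryptococcus laurentii 2.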

Candida dubliniensis [6] = assay: Antifungal activity against Candida dubliniensis after 48 hrs; format: functional; method in brief: as §1
Candida albicans [7] = assay: Antifungal activity against Candida albicans assessed as clear zone of inhibition by disk diffusion assay; format: functional
Method in brief: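 Disk diffusion on C. albicans; the zone of inhibition is measured in mm.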

Clavispora lusitaniae [8] = assay: Antifungal activity against Candida lusitaniae after 24 hrs; format: functional; method in brief: as §1
Cryptococcus neoformans [9] = assay: Antifungal activity against Cryptococcus neoformans after 48 hrs; format: functional; method in brief: as §1
[10] = tested on: Meyerozyma guilliermondii; assay: Antifungal activity against Candida guilliermondii after 24 hrs; format: functional; method in brief: as §1
Pichia kudriavzevii [11] = assay: Antifungal activity against Candida krusei after 48 hrs; format: functional; method in brief: as §1
Papiliotrema laurentii [12] = assay: Antifungal activity against Cryptococcus laurentii after 24 hrs; format: functional; method in brief: as §1
Saccharomyces cerevisiae [13] = assay: Antifungal activity against Saccharomyces cerevisiae after 24 hrs; format: functional; method in brief: as §1
Candida parapsilosis [14] = assay: Antifungal activity against Candida parapsilosis after 24 hrs; format: functional; details: Lodderomyces parapsilosis; method in brief: as §1
Nakaseomyces glabratus [15] = assay: Antifungal activity against Candida glabrata after 48 hrs; format: functional; method in brief: as §1
Papiliotrema laurentii [16] = assay: Antifungal activity against Cryptococcus laurentii after 48 hrs; format: functional; method in brief: as §1
Candida dubliniensis [17] = assay: Antifungal activity against Candida dubliniensis after 24 hrs; format: functional; method in brief: as §1
Candida albicans [18] = assay: Antifungal activity against Candida albicans after 24 hrs; format: functional; method in brief: as §1
Cryptococcus neoformans [19] = assay: Antifungal activity against Cryptococcus neoformans after 24 hrs; format: functional; method in brief: as §1
Pichia kudriavzevii [20] = assay: Antifungal activity against Candida krusei after 24 hrs; format: functional; method in brief: as §1
Saccharomyces cerevisiae [21] = assay: Antifungal activity against Saccharomyces cerevisiae after 48 hrs; format: functional; method in brief: as §1
Candida parapsilosis [22] = assay: Antifungal activity against Candida parapsilosis after 48 hrs; format: functional; details: Lodderomyces parapsilosis; method in brief: as §1
Nakaseomyces glabratus [23] = assay: Antifungal activity against Candida glabrata after 24 hrs; format: functional; method in brief: as §1
Candida tropicalis [24] = assay: Antifungal activity against Candida tropicalis after 24 hrs; format: functional; method in brief: as §1
Clavispora lusitaniae [25] = assay: Antifungal activity against Candida lusitaniae after 48 hrs; format: functional; method in brief: as §1
[26] = tested on: Meyerozyma guilliermondii; assay: Antifungal activity against Candida guilliermondii after 48 hrs; format: functional; method in brief: as §1
Candida albicans [27] = assay: Antifungal activity against Candida albicans after 48 hrs; format: functional; method in brief: as §1

Chain of Fatty acid synthase (P49327 whole entry): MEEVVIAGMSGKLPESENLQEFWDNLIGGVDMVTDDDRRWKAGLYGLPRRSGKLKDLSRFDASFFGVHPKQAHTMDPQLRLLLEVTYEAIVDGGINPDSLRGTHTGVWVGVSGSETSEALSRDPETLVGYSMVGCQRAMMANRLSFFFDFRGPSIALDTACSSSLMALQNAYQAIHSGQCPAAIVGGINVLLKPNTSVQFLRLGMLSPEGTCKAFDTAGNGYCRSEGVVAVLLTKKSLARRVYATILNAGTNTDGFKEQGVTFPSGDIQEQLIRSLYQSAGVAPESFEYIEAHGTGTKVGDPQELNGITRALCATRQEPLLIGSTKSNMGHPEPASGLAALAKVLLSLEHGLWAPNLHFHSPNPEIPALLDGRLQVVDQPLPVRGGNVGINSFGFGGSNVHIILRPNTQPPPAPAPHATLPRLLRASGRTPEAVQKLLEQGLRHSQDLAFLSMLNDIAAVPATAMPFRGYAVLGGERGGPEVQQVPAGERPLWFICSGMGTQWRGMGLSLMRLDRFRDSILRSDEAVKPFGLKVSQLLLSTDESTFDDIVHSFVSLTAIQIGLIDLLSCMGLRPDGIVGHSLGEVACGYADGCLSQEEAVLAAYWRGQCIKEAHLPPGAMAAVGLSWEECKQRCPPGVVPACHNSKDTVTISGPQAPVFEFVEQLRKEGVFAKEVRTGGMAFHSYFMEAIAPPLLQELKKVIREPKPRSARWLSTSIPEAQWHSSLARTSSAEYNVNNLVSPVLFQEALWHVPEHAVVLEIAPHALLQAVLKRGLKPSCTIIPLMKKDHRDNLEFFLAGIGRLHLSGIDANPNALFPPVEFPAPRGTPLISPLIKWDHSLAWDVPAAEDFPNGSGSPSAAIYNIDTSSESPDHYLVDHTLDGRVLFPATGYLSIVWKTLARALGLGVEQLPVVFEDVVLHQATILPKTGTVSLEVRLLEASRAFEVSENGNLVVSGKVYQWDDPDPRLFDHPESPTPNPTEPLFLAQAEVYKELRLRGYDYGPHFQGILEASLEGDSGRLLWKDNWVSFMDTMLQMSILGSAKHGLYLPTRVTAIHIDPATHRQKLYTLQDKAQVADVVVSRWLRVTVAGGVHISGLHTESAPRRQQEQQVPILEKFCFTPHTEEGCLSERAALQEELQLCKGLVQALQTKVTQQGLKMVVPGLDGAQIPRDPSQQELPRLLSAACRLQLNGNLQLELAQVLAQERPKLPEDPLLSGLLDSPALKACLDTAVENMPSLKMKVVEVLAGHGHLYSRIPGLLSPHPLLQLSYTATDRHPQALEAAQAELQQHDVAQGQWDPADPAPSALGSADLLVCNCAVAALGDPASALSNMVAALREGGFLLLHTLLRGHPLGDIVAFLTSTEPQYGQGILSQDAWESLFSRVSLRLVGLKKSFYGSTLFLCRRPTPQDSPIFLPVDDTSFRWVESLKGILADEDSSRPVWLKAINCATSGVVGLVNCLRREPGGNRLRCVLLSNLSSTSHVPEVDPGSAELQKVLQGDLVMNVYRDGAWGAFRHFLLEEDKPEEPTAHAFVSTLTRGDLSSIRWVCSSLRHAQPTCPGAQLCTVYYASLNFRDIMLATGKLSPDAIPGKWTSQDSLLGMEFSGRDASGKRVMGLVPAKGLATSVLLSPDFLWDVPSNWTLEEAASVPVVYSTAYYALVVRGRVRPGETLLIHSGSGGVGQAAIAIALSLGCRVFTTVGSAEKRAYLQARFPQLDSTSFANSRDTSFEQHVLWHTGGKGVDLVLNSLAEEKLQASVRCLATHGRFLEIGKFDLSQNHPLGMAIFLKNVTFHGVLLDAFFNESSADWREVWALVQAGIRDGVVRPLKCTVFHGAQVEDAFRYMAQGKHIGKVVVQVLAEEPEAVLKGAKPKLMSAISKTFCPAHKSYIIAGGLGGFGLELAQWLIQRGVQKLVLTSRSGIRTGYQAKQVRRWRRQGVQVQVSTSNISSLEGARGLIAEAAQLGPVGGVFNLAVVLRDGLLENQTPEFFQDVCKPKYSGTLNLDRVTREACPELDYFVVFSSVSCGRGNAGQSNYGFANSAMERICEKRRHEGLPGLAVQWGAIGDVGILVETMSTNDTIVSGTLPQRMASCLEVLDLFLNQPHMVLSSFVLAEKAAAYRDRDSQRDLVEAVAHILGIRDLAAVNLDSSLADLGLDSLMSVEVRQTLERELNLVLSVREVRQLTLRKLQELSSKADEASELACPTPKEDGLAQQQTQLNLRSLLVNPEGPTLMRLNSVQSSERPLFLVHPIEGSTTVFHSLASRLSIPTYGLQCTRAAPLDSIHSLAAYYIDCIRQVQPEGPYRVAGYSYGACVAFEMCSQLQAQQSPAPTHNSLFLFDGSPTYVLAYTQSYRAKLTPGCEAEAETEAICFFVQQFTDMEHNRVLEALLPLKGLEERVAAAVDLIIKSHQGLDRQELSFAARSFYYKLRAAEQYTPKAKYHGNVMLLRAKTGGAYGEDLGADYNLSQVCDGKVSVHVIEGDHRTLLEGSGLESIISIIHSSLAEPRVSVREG

Row | IC50 [1] | MIC (Candida albicans [3]) | MIC (Candida albicans [4]) | IC50 (Fatty acid synthase) | MIC (Candida dubliniensis [6]) | MIC (Clavispora lusitaniae [8]) | MIC (Cryptococcus neoformans [9]) | MIC [10] | MIC (Pichia kudriavzevii [11]) | MIC (Saccharomyces cerevisiae [13]) | MIC (Candida parapsilosis [14]) | MIC (Nakaseomyces glabratus [15]) | MIC (Papiliotrema laurentii [16]) | MIC (Candida dubliniensis [17]) | MIC (Candida albicans [18]) | MIC (Cryptococcus neoformans [19]) | MIC (Pichia kudriavzevii [20]) | MIC (Saccharomyces cerevisiae [21]) | Structure (SMILES) | MFC (Candida albicans [4]) | inhibition zone (IZ) (Candida albicans [7]) | further results
1 | 250 µg/mL (≈ 675 µM) | 50 µg/mL | 3.13 µg/mL (≈ 8.45 µM) | > 2.7 mM | 12.5 µg/mL (≈ 33.7 µM) | 16.3 µg/mL (≈ 44 µM) | < 1.6 µg/mL | < 1.6 µg/mL | 50 µg/mL (≈ 135 µM) | 8.2 µg/mL (≈ 22.1 µM) | 14.8 µg/mL (≈ 40 µM) | 50 µg/mL (≈ 135 µM) | < 1.6 µg/mL | 12.5 µg/mL (≈ 33.7 µM) | 7.8 µg/mL (≈ 21.1 µM) | < 1.6 µg/mL | 25 µg/mL (≈ 67.5 µM) | 25 µg/mL (≈ 67.5 µM) | C/C=C/C=C/C=C/C1=CC2=CC(=O)[C@](C)(OC(=O)C[C@H](C)O)C(=O)C2=CO1 | 6.25 µg/mL (≈ 16.9 µM) | 10 mm | MIC (Candida tropicalis [5]): 6.25 µg/mL (≈ 16.9 µM); MIC (Papiliotrema laurentii [12]): < 1.6 µg/mL; MIC (Candida parapsilosis [22]): 50 µg/mL (≈ 135 µM); MIC (Nakaseomyces glabratus [23]): 25 µg/mL (≈ 67.5 µM); MIC (Candida tropicalis [24]): 6.25 µg/mL (≈ 16.9 µM); MIC (Clavispora lusitaniae [25]): 41.6 µg/mL (≈ 112 µM); MIC [26]: 1.6 µg/mL (≈ 4.32 µM); MIC (Candida albicans [27]): 7.8 µg/mL (≈ 21.1 µM)
2 | 160 µg/mL (≈ 414 µM) | 50 µg/mL | 6.25 µg/mL (≈ 16.2 µM) | > 2.59 mM | 18.8 µg/mL (≈ 48.7 µM) | 8.3 µg/mL (≈ 21.5 µM) | 3.12 µg/mL (≈ 8.07 µM) | < 1.6 µg/mL | 25 µg/mL (≈ 64.7 µM) | 5.9 µg/mL (≈ 15.3 µM) | 15.6 µg/mL (≈ 40.4 µM) | 83.3 µg/mL (≈ 216 µM) | 6.25 µg/mL (≈ 16.2 µM) | 9.4 µg/mL (≈ 24.3 µM) | 3.9 µg/mL (≈ 10.1 µM) | 25 µg/mL (≈ 64.7 µM) | 12.5 µg/mL (≈ 32.3 µM) | 20.3 µg/mL (≈ 52.5 µM) | C/C=C/C=C/C=C/C1=CC2=CC(=O)[C@](C)(OC(=O)C[C@H](C)O)C(=O)C23OC3O1 (stereo not given in full) | 25 µg/mL (≈ 64.7 µM) | 8 mm | Activity (Papiliotrema laurentii [12]): Active; MIC (Candida parapsilosis [22]): 62.5 µg/mL (≈ 162 µM); MIC (Nakaseomyces glabratus [23]): 29.2 µg/mL (≈ 75.6 µM); MIC (Clavispora lusitaniae [25]): 37.5 µg/mL (≈ 97 µM); MIC [26]: 1.6 µg/mL (≈ 4.14 µM); MIC (Candida albicans [27]): 7.8 µg/mL (≈ 20.2 µM)

Row | Structure (SMILES) | IC50 [1] | MIC (Candida albicans [3]) | MIC (Candida albicans [4]) | IC50 (Fatty acid synthase) | MIC (Candida dubliniensis [6]) | MIC (Clavispora lusitaniae [8]) | MIC (Cryptococcus neoformans [9]) | MIC [10] | MIC (Pichia kudriavzevii [11]) | MIC (Saccharomyces cerevisiae [13]) | MIC (Candida parapsilosis [14]) | MIC (Nakaseomyces glabratus [15]) | MIC (Papiliotrema laurentii [16]) | MIC (Candida dubliniensis [17]) | MIC (Candida albicans [18]) | MIC (Cryptococcus neoformans [19]) | MIC (Pichia kudriavzevii [20]) | MIC (Saccharomyces cerevisiae [21]) | MFC (Candida albicans [4]) | inhibition zone (IZ) (Candida albicans [7]) | further results
3 | C/C=C/C/C=C/CCC(=O)[C@H]1O[C@H]1C(N)=O [CERULENIN] | 0.5 µg/mL (≈ 2.24 µM) | > 1000 µg/mL | 5 µg/mL (≈ 22.4 µM) | 0.00224 mM |  |  |  |  |  |  |  |  |  |  |  |  |  |  | 5 µg/mL (≈ 22.4 µM) |  | inhibition zone (IZ) (Candida albicans [2]): 20 mm
